From ChEMBL document CHEMBL2040750, “Hybrids of ravuconazole: synthesis and biological evaluation” (2012)
In brackets after ≈: the same amount, converted by molar mass. Activity calls are given as the source filed them. No cut-off for these calls is given here.

Legend:
Format in all cases: functional
[1] = system: Aspergillus niger; assay: Antifungal activity Aspergillus niger NCIM 545 at 100 ug/disc by agar-well diffusion assay; details: for zone of inhibition at 100 µg/disc: read-out: DIZ
Procedure, shortened: (§1)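 Agar-well diffusion screen against standard strains. Zone of inhibition is the read-out. Chloramphenicol, nystatin and ravuconazole were run as positive controls.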

[2] = system: Candida albicans; assay: Antifungal activity Candida albicans NCIM 3471 at 100 ug/disc by agar-well diffusion assay; details: for zone of inhibition at 100 µg/disc: read-out: DIZ; procedure, shortened: as §1
[3] = system: Aspergillus niger; assay: Antifungal activity Aspergillus niger NCIM 545 after 24 to 72 hrs by NCCLS method
Procedure, shortened: (§2)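 Broth microdilution MIC per NCCLS. Compounds dissolved in DMSO, serially diluted in growth medium, incubated at 37 °C. Read at 24 h for bacteria and 24–72 h for fungi. MIC90 taken as the first well with about 90% growth reduction relative to the drug-free well.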

[4] = system: Pseudomonas aeruginosa; assay: Antibacterial activity Pseudomonas aeruginosa NCIM 2036 after 24 hrs by NCCLS method; procedure, shortened: as §2
[5] = system: Staphylococcus aureus; assay: Antibacterial activity Staphylococcus aureus NCIM 2079 after 24 hrs by NCCLS method; procedure, shortened: as §2
[6] = system: Candida albicans; assay: Antifungal activity Candida albicans NCIM 3471 after 24 to 72 hrs by NCCLS method; procedure, shortened: as §2
[7] = system: Escherichia coli; assay: Antibacterial activity Escherichia coli NCIM 2109 at 100 ug/disc by agar-well diffusion assay; details: for zone of inhibition at 100 µg/disc: read-out: DIZ; procedure, shortened: as §1
[8] = system: Pseudomonas aeruginosa; assay: Antibacterial activity Pseudomonas aeruginosa NCIM 2036 at 100 ug/disc by agar-well diffusion assay; details: for zone of inhibition at 100 µg/disc: read-out: DIZ; procedure, shortened: as §1
[9] = system: Bacillus subtilis; assay: Antibacterial activity Bacillus subtilis NCIM 2250 at 100 ug/disc by agar-well diffusion assay; procedure, shortened: as §1
[10] = system: Bacillus subtilis; assay: Antibacterial activity Bacillus subtilis NCIM 2250 after 24 hrs by NCCLS method; procedure, shortened: as §2
[11] = system: Escherichia coli; assay: Antibacterial activity Escherichia coli NCIM 2109 after 24 hrs by NCCLS method; procedure, shortened: as §2
[12] = system: Staphylococcus aureus; assay: Antibacterial activity Staphylococcus aureus NCIM 2079 at 100 ug/disc by agar-well diffusion assay; procedure, shortened: as §1

Row | MIC [3] | MIC [4] | MIC [5] | MIC [6] | MIC [10] | MIC ([11]; NCIM 2109, 24 h) | MIC ([4]; NCIM 2036, 24 h) | MIC [11] | MIC ([10]; NCIM 2250, 24 h) | Compound | zone of inhibition at 100 µg/disc [1] | diameter of the inhibition zone (DIZ) [2] | zone of inhibition at 100 µg/disc [7] | diameter of the inhibition zone (DIZ) [8] | diameter of the inhibition zone (DIZ) [9] | diameter of the inhibition zone (DIZ) [12] | zone of inhibition at 100 µg/disc [2] | zone of inhibition at 100 µg/disc [8] | diameter of the inhibition zone (DIZ) [1] | zone of inhibition at 100 µg/disc ([9]; read-out: DIZ) | diameter of the inhibition zone (DIZ) [7]
1 | > 64 µg/mL | inactive | inactive | > 64 µg/mL | inactive | > 64 µg/mL | – | – | – | FC(F)(F)c1cc(-c2csc(N/N=C(/Cn3cncn3)c3ccc(Br)cc3)n2)cc(C(F)(F)F)c1 | 10.9 mm | – | 11.4 mm | inactive | inactive | inactive | 13.9 mm | – | – | – | –
2 | 16 µg/mL (≈ 30.1 µM) | – | inactive | 32 µg/mL (≈ 60.3 µM) | inactive | > 64 µg/mL | 32 µg/mL (≈ 60.3 µM) | – | – | FC(F)(F)c1cc(/C(Cn2cncn2)=N\Nc2nc(-c3ccc(Cl)cc3)cs2)cc(C(F)(F)F)c1 | 19.1 mm | – | 13.2 mm | – | inactive | inactive | 17.6 mm | 26.8 mm | – | – | –
3 | inactive | – | inactive | inactive | – | > 64 µg/mL | 32 µg/mL (≈ 55.6 µM) | – | > 64 µg/mL | FC(F)(F)c1cc(/C(Cn2cncn2)=N\Nc2nc(-c3ccc(Br)cc3)cs2)cc(C(F)(F)F)c1 | – | inactive | 17 mm | – | – | inactive | – | 20.4 mm | inactive | 10.1 mm | –
4 | inactive | inactive | inactive | inactive | inactive | – | – | inactive | – | O=[N+]([O-])c1ccc(-c2csc(N/N=C(/Cn3cncn3)c3cc(C(F)(F)F)cc(C(F)(F)F)c3)n2)cc1 | – | inactive | 11.1 mm | inactive | inactive | inactive | – | – | inactive | – | –

Continued, molecule first:

Row | Compound | MIC [3] | MIC [4] | MIC [5] | MIC [6] | MIC [10] | MIC ([11]; NCIM 2109, 24 h) | MIC ([4]; NCIM 2036, 24 h) | MIC [11] | MIC ([10]; NCIM 2250, 24 h) | zone of inhibition at 100 µg/disc [1] | diameter of the inhibition zone (DIZ) [2] | zone of inhibition at 100 µg/disc [7] | diameter of the inhibition zone (DIZ) [8] | diameter of the inhibition zone (DIZ) [9] | diameter of the inhibition zone (DIZ) [12] | zone of inhibition at 100 µg/disc [2] | zone of inhibition at 100 µg/disc [8] | diameter of the inhibition zone (DIZ) [1] | zone of inhibition at 100 µg/disc ([9]; read-out: DIZ) | diameter of the inhibition zone (DIZ) [7]
5 | O=[N+]([O-])c1ccc(-c2csc(N/N=C(/Cn3cncn3)c3ccc(F)cc3)n2)cc1 | > 64 µg/mL | inactive | inactive | inactive | inactive | > 64 µg/mL | – | – | – | 9.44 mm | inactive | 10.9 mm | inactive | inactive | inactive | – | – | – | – | –
6 | FC(F)(F)c1cc(/C(Cn2cncn2)=N\Nc2nc(-c3cc(C(F)(F)F)cc(C(F)(F)F)c3)cs2)cc(C(F)(F)F)c1 | 32 µg/mL (≈ 50.6 µM) | inactive | inactive | 64 µg/mL (≈ 101 µM) | inactive | – | – | inactive | – | 15.2 mm | – | 13.1 mm | inactive | inactive | inactive | 11.7 mm | – | – | – | –
7 | Fc1ccc(/C(Cn2cncn2)=N\Nc2nc(-c3ccc(Br)cc3)cs2)cc1 | 64 µg/mL (≈ 140 µM) | – | inactive | 64 µg/mL (≈ 140 µM) | inactive | 64 µg/mL (≈ 140 µM) | 32 µg/mL (≈ 70 µM) | – | – | 15.8 mm | – | – | – | inactive | inactive | 14.8 mm | 18.2 mm | – | – | inactive
